Columns and labels:
[1] = species on record: Mus musculus; assay: Effective dose evaluated against maximal electric seizures (MES) or convulsions in mice;activity value ranges from 66.58-109.74; type: functional
[2] = Protective index as the ratio of TD50 value against MES to that of ED50 value against MES.; type: ADME; conditions: read-out: PI
Method in brief: (§1)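 Protective index = rotorod TD50 divided by ED50 (MES or scMet), both from ip dosing in male Carworth Farms number-one mice, medians obtained graphically.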

[3] = system: Mus musculus; assay: Toxicity tested by rotarod test for neurologic deficit at interval of 30 min when 600 mg/kg was administered intraperitoneally; no activity; type: organism-based; design: dose 600 mg/kg, route intraperitoneal; conditions: in vivo, ip, 0.5 h
Method in brief: (§2)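 Male Carworth Farms number-one mice dosed ip with compound in 30% polyethylene glycol 400. Each mouse was placed on a 1-in.-diameter knurled plastic rod rotating at 6 rpm. Neurologic toxicity was scored as failure to stay on the rod for 1 min. Screening doses were 30, 100, 300 and sometimes 600 mg/kg, tested at 30 min and 4 h. TD50 was read by the graphical method.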

[4] = Toxic dose was determined by the rotarod test in mice; type: toxicity, organism-based; conditions: mouse, in vivo
[5] = Toxic dose was determined by the rotarod test in mice; activity value ranges from 556.77-815.69; type: toxicity, organism-based; conditions: mouse, in vivo
[6] = system: Mus musculus; assay: Toxicity tested by rotarod test for neurologic deficit at interval of 30 min when 600 mg/kg was administered intraperitoneally; shows activity; type: organism-based; design: dose 600 mg/kg, route intraperitoneal; conditions: in vivo, ip, 0.5 h; method in brief: as §2
[7] = system: Mus musculus; assay: Toxicity tested by rotarod test for neurologic deficit at interval of 4 hr when 600 mg/kg was administered intraperitoneally; no activity; type: organism-based; design: dose 600 mg/kg, route intraperitoneal; conditions: in vivo, ip; method in brief: as §2
[8] = species on record: Mus musculus; assay: Effective dose evaluated against maximal electric seizures (MES) or convulsions in mice; activity value ranges from 56.16-105.53; type: functional
[9] = system: Mus musculus; assay: Toxicity tested by rotarod test for neurologic deficit at interval of 30 min when 30 mg/kg was administered intraperitoneally; shows activity; type: organism-based; design: dose 30 mg/kg, route intraperitoneal; conditions: in vivo, ip, 0.5 h; method in brief: as §2
[10] = system: Mus musculus; assay: Toxicity tested by rotarod test for neurologic deficit at interval of 30 min when 300 mg/kg was administered intraperitoneally; shows activity; type: organism-based; design: dose 300 mg/kg, route intraperitoneal; conditions: in vivo, ip, 0.5 h; method in brief: as §2
[11] = system: Mus musculus; assay: Anticonvulsant activity of 600 mg/kg after 4 hr of intraperitoneal administration in mice against maximum electroshock seizures (MES); compound shows activity; type: functional, organism-based; design: dose 600 mg/kg
[12] = system: Mus musculus; assay: Anticonvulsant activity of 300 mg/kg after 30 min. of intraperitoneal administration in mice against maximum electroshock seizures (MES); compound shows activity; type: functional, organism-based; design: dose 300 mg/kg
[13] = system: Mus musculus; assay: Anticonvulsant activity of 600 mg/kg of compound against subcutaneous induced metrazole convulsions at interval of 30 min administered intraperitoneally in mice; compound shows activity; type: functional, organism-based; design: dose 600 mg/kg
[14] = system: Mus musculus; assay: Anticonvulsant activity of 600 mg/kg of compound against subcutaneous induced metrazole convulsions at interval of 4 hr administered intraperitoneally in mice; compound does not show activity; type: functional, organism-based; design: dose 600 mg/kg
[15] = Protective index as the ratio of TD50 value against scMET to that of ED50 value against scMET.; type: ADME; conditions: read-out: PI; method in brief: as §1
[16] = Toxic dose was determined by the rotarod test in mice; activity value ranges from 156.61-251.07; type: toxicity, organism-based; conditions: mouse, in vivo
[17] = species on record: Mus musculus; assay: Effective dose evaluated against maximal electric seizures (MES) or convulsions in mice; activity value ranges from 38.02-50.30; type: functional
[18] = system: Mus musculus; assay: Toxicity tested by rotarod test for neurologic deficit at interval of 30 min when 100 mg/kg was administered intraperitoneally; shows activity; type: organism-based; design: dose 100 mg/kg, route intraperitoneal; conditions: in vivo, ip, 0.5 h; method in brief: as §2
[19] = system: Mus musculus; assay: Toxicity tested by rotarod test for neurologic deficit at interval of 4 hr when 600 mg/kg was administered intraperitoneally; shows activity; type: organism-based; design: dose 600 mg/kg, route intraperitoneal; conditions: in vivo, ip; method in brief: as §2
[20] = Toxic dose was determined by the rotarod test in mice activity value ranges from 153.02-189.96; type: toxicity, organism-based; conditions: mouse, in vivo
[21] = system: Mus musculus; assay: Effective dose was evaluated for its anticonvulsant activity against subcutaneous induced metrazole convulsions in mice; activity value ranges from 38.83-46.00; type: functional; conditions: sc
[22] = system: Mus musculus; assay: Toxicity tested by rotarod test for neurologic deficit at interval of 4 hr when 300 mg/kg was administered intraperitoneally; shows activity; type: organism-based; design: dose 300 mg/kg, route intraperitoneal; conditions: in vivo, ip; method in brief: as §2
[23] = Toxic dose was determined by the rotarod test in mice; activity value ranges from 98.01-127.65; type: toxicity, organism-based; conditions: mouse, in vivo
[24] = system: Mus musculus; assay: Effective dose was evaluated for its anticonvulsant activity against subcutaneous induced metrazole convulsions in mice; activity value ranges from 122.64-177.02; type: functional; conditions: sc
[25] = species on record: Mus musculus; assay: Effective dose evaluated against maximal electric seizures (MES) or convulsions in mice; activity value ranges from 246.97-337.89; type: functional
[26] = Toxic dose was determined by the rotarod test in mice; activity value ranges from 40.62-57.10; type: toxicity, organism-based; conditions: mouse, in vivo
[27] = species on record: Mus musculus; assay: Effective dose evaluated against maximal electric seizures (MES) or convulsions in mice; activity value ranges from 14.70-19.13; type: functional
[28] = system: Mus musculus; assay: Toxicity tested by rotarod test for neurologic deficit at interval of 4 hr when 100 mg/kg was administered intraperitoneally; shows activity; type: organism-based; design: dose 100 mg/kg, route intraperitoneal; conditions: in vivo, ip; method in brief: as §2
[29] = Toxic dose was determined by the rotarod test in mice; activity value ranges from 130.89-161.13; type: toxicity, organism-based; conditions: mouse, in vivo
[30] = species on record: Mus musculus; assay: Effective dose evaluated against maximal electric seizures (MES) or convulsions in mice; activity value ranges from 39.77-53.41; type: functional
[31] = Toxic dose was determined by the rotarod test in mice; activity value ranges from 88.85-119.90; type: toxicity, organism-based; conditions: mouse, in vivo
[32] = species on record: Mus musculus; assay: Effective dose evaluated against maximal electric seizures (MES) or convulsions in mice; activity value ranges from 12.50-31.75; type: functional
[33] = system: Mus musculus; assay: Toxicity tested by rotarod test for neurologic deficit at interval of 4 hr when administered intraperitoneally; LD50 < 600 mg/kg; type: organism-based; design: dose 600 mg/kg, route intraperitoneal; conditions: in vivo, ip
[34] = species on record: Mus musculus; assay: Effective dose evaluated against maximal electric seizures (MES) or convulsions in mice; activity value ranges from 2.18-3.07; type: functional

In the case of Cc1cccc(C(C)C)c1NC(=O)c1ccc(N)cc1, the ED50 [1] is reported as 86.1 mg/kg, the selectivity ratio [2] is reported as > 17.4 and the Toxicity [3] is reported as “No activity”. The TD50 [4] was > 1500 mg/kg.

With CC(C)c1ccccc1NC(=O)c1ccc(N)cc1 the TD50 [5] was 709 mg/kg, the selectivity ratio [2] was 8.7 and the Toxicity [6] was “No activity”. For the same compound, the Toxicity [7] was “No activity” and the ED50 [8] was 81.5 mg/kg.

With Cc1ccccc1NC(=O)c1ccc(N)cc1 the Toxicity [9] was “Activity” and the Toxicity [10] was “Activity”.

With Cc1ccc(NC(=O)c2ccc(N)cc2)c(C)c1 the Activity [11] was “No activity”, the Activity [12] was “No activity” and the Toxicity [6] was “No activity”. The Toxicity [7] was “No activity”, the Activity [13] was “No activity” and the Activity [14] was “No activity”.

For Cc1ccc(NC(=O)c2ccc(N)cc2)cc1C, the selectivity ratio [15] was 2.4, the selectivity ratio [2] was 4.59 and the TD50 [16] was 194 mg/kg. The ED50 [17] was 42.3 mg/kg, the Toxicity [18] was “Activity” and the Toxicity [19] was “Activity”.

Work on CC(NC(=O)c1ccc(N)cc1)c1ccccc1 (centres undefined) yielded a TD50 [20] of 171 mg/kg, a selectivity ratio [15] of 4.1 and a selectivity ratio [2] of 9.5. The ED50 [21] was 41.8 mg/kg.

In the case of Cc1ccc(C)c(NC(=O)c2ccc(N)cc2)c1, the Toxicity [3] is reported as “No activity” and the Toxicity [7] is reported as “No activity”.

In the case of Nc1ccc(C(=O)Nc2ccccc2)cc1, the Toxicity [22] is reported as “Activity”, the selectivity ratio [15] is reported as 1.88 and the selectivity ratio [2] is reported as 2.2. The TD50 [23] was 111 mg/kg and the Toxicity [18] was “Activity”.

CCCC(CCC)C(=O)O [VALPROIC ACID] showed an ED50 [24] of 149 mg/kg and an ED50 [25] of 272 mg/kg.

For CCc1cccc(C(C)C)c1NC(=O)c1ccc(N)cc1, the TD50 [26] was 49.1 mg/kg, the Toxicity [9] was “Activity” and the selectivity ratio [2] was 2.95. For the same compound, the ED50 [27] was 16.7 mg/kg and the Toxicity [28] was “Activity”.

With Cc1ccc(NC(=O)c2ccc(N)cc2)cc1 the Toxicity [18] was “Activity” and the Toxicity [19] was “Activity”.

In the case of Cc1cccc(NC(=O)c2ccc(N)cc2)c1, the TD50 [29] is reported as 143 mg/kg, the selectivity ratio [15] is reported as 1.62 and the selectivity ratio [2] is reported as 3.03. For the same compound, the Toxicity [10] was “Activity”, the Toxicity [19] was “Activity” and the ED50 [30] was 47 mg/kg.

For Cc1cc(C)cc(NC(=O)c2ccc(N)cc2)c1, the Toxicity [3] was “No activity” and the Toxicity [7] was “No activity”.

Cc1cccc(NC(=O)c2ccc(N)cc2)c1C gave a selectivity ratio [2] of 4.11, a TD50 [31] of 104 mg/kg and an ED50 [32] of 25.2 mg/kg. For the same compound, the Toxicity [18] was “LD50 < 600 mg/kg” and the Toxicity [33] was “LD50 < 600 mg/kg”.

In the case of Cc1cccc(C)c1NC(=O)c1ccc(N)cc1 [AMELTOLIDE], the Toxicity [9] is reported as “Activity”, the Toxicity [28] is reported as “Activity” and the ED50 [34] is reported as 2.6 mg/kg.

— ChEMBL document CHEMBL1123037, “Anticonvulsant activity of some 4-aminobenzanilides” (J Med Chem, 1985)
